Results on eleven molecules are retold here after PMC11462461 (Heliyon, 2024).

Series [1] has as its system HCT116 cells. Kind of series: MTT assay, HCT116. The class given is cell-based. The conditions noted are these: Homo sapiens, HCT-116, 48 h. Summed up: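 STR-authenticated, mycoplasma-tested HCT116 cells were grown in 10 % FBS medium at 37 °C. They were seeded in 96-well plates, left to attach overnight, and exposed to increasing concentrations of test compound for 48 h. DMSO-treated cells were the control. MTT formazan was solubilized and read at 570 nm. Experiments were repeated thrice, with SEM error bars.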

For another series, the system named is HeLa cells. Kind of series: MTT assay, HeLa. The class given is cell-based. The conditions noted are these: Homo sapiens, 48 h. Summed up: (§1)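 Cells were STR-authenticated and mycoplasma-tested (HEK was a gift; the others were from a national cell repository). They were cultured with 10 % FBS at 37 °C, with or without 5 % CO2, then plated in 96-well plates and allowed to attach overnight. Test compound was added at increasing concentrations for 48 h. Solubilized MTT formazan absorbance was read at 570 nm. At least three independent experiments were run.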
Background: Tetrazolium dyes change colour on reduction, which living cells bring about.

In the next series the test system is MDA-MB-231 cells. Kind of series: MTT assay, MDA-MB-231. The class given is cell-based. The settings on record: Homo sapiens, MDA-MB-231, 48 h. In a few lines: as §1
The next series relates to HEK cells. Kind of series: MTT assay, normal kidney cells HEK. The conditions noted are these: for IC50: Homo sapiens, HEK293, 48 h. The class given is cell-based, Human. Summed up:
as §1

Series [2] relates to HCT116 cells. Kind of series: Foci formation assay. The class given is cell-based, Human. The settings on record: HCT116, 12 days, crystal violet.
Series [3] concerns HCT116 cells. Kind of series: Acridine orange/PI dual staining. The class given is cell-based, Human. The settings on record: HCT116, 48 h.
The test system of series [4] is HCT116 cells. The experiment in a line: Hoechst/PI double staining. In kind it is cell-based, Human. The conditions noted are these: HCT116, 48 h.

In the case of `COc1ccc(-c2cc(C(=O)Nc3ccccc3)c3cc(-c4cnc(Cl)c(C)c4)ccc3n2)cc1` [Compound 7g, 6-(6-Chloro-5-methylpyridin-3-yl)-2-(4-methoxyphenyl)-N-phenylquinoline-4-carboxamide], the IC50 with HCT116 cells [1], in the series on HeLa cells, with MDA-MB-231 cells and in the series on HEK cells was greater than 50 µM throughout.
On to `COc1ccc(-c2cc(C(=O)Nc3ccccc3)c3cc(-c4cc(C)ccc4F)ccc3n2)cc1` [Compound 7f, 6-(2-Fluoro-5-methylphenyl)-2-(4-methoxyphenyl)-N-phenylquinoline-4-carboxamide], for which the IC50 in the series on HCT116 cells [1], in the series on HeLa cells, in the series on MDA-MB-231 cells and in the series on HEK cells was greater than 50 µM each time.
As for `COc1ccc(-c2cc(C(=O)Nc3ccccc3)c3cc(-c4ccc(Cl)cc4)ccc3n2)cc1` [Compound 7d, 6-(4-chlorophenyl)-2-(4-methoxyphenyl)-N-phenylquinoline-4-carboxamide], the IC50 (commonly the concentration at which inhibition is half-maximal) in the series with HCT116 cells [1] is 39.8 ± 0.11 µM; in the series on HeLa cells, 38.3 ± 0.25 µM; with MDA-MB-231 cells, greater than 50 µM; with HEK cells it was greater than 50 µM.
On to `COc1ccc(F)cc1-c1ccc2nc(-c3ccccc3)cc(C(=O)Nc3ccccc3)c2c1` [Compound 7i, 6-(5-Fluoro-2-methoxyphenyl)-N,2-diphenylquinoline-4-carboxamide], for which the IC50 with HCT116 cells [1] was 44.2 ± 0.08 µM; in the series with HeLa cells, greater than 50 µM; with MDA-MB-231 cells it was greater than 50 µM; in the series with HEK cells, greater than 50 µM.
`COc1ccc(-c2cc(C(=O)Nc3ccccc3)c3cc(-c4cc(Cl)ccc4F)ccc3n2)cc1` [Compound 7c, 6-(5-Chloro-2-fluorophenyl)-2-(4-methoxyphenyl)-N-phenylquinoline-4-carboxamide]: the half-inhibitory concentration (IC50) was 41.8 ± 0.16 µM with HCT116 cells [1], 42.4 ± 0.37 µM in the series on HeLa cells, greater than 50 µM with MDA-MB-231 cells and greater than 50 µM in the series on HEK cells.
As for `O=C(Nc1ccccc1)c1cc(-c2ccccc2)nc2ccc(-c3ccccc3)cc12` [Compound 7h, N,2,6-triphenylquinoline-4-carboxamide], the IC50 in the series on HCT116 cells [1] was 41.6 ± 0.11 µM; with HeLa cells, 43.3 ± 0.31 µM; with MDA-MB-231 cells, 46.3 ± 0.18 µM; in the series on HEK cells, greater than 50 µM.
For `COc1ccc(-c2cc(C(=O)Nc3ccccc3)c3cc(-c4cc(F)ccc4OC)ccc3n2)cc1` [Compound 7b, 6-(5-Fluoro-2-methoxyphenyl)-2-(4-methoxyphenyl)-N-phenylquinoline-4-carboxamide] the same measures were 43.3 ± 0.53 µM, 41.6 ± 0.58 µM, greater than 50 µM and greater than 50 µM.
The like results for `COc1cccc2c1C(=O)c1c(O)c3c(c(O)c1C2=O)C[C@@](O)(C(=O)CO)C[C@@H]3O[C@H]1C[C@H](N)[C@H](O)[C@H](C)O1` [Doxorubicin, reference compound] were, in that order, 1.26 ± 0.09 µM, 5.04 ± 0.41 µM, 5.32 ± 0.11 µM and 8.23 ± 0.73 µM.
Take `COc1ccc(-c2cc(C(=O)Nc3ccccc3)c3cc(-c4ccccc4)ccc3n2)cc1` [Compound 7a, 2-(4-methoxyphenyl)-N,6-diphenylquinoline-4-carboxamide]: the IC50 with HCT116 cells [1] was 35.6 ± 0.06 µM; in the series on HeLa cells it was 41.3 ± 0.06 µM; with MDA-MB-231 cells, 39.2 ± 0.13 µM; in the series with HEK cells, greater than 50 µM. For the same molecule, in the series with HEK cells (HeK), the “toxicity towards normal cell lines” value is “less toxicity towards normal cell lines”. Also, the colony formation result in the series on HCT116 cells [2] was “inhibit colony formation of colon cancer cells in a concentration dependent manner”. For the same molecule, the “propidium iodide uptake (live/dead cells)” value in the series on HCT116 cells [3] was “propidium iodide uptake in concentration dependent manner”. Further, the “propidium iodide uptake and nuclear membrane deformation” value in the series on HCT116 cells [4] is listed as “uptake of propidium iodide in concentration dependent manner with nuclear membrane deformation in dead cells”.
With `COc1ccc(-c2cc(C(=O)Nc3ccccc3)c3cc(-c4cccs4)ccc3n2)cc1` [Compound 7e, 2-(4-methoxyphenyl)-N-phenyl-6-(thiophen-2-yl)quinoline-4-carboxamide], the IC50 with HCT116 cells [1], in the series with HeLa cells, in the series on MDA-MB-231 cells and in the series with HEK cells was greater than 50 µM in each case.
For the molecule `COc1ccc(F)cc1-c1ccc2nc(-c3ccc(F)cc3)cc(C(=O)Nc3ccccc3)c2c1` [Compound 7j, 6-(5-Fluoro-2-methoxyphenyl)-2-(4-fluorophenyl)-N-phenylquinoline-4-carboxamide], the IC50 in the series with HCT116 cells [1] was 42.5 ± 0.23 µM; in the series with HeLa cells, greater than 50 µM; in the series with MDA-MB-231 cells, greater than 50 µM; in the series on HEK cells, greater than 50 µM.
